This is an account of results in ChEMBL document CHEMBL5036380, “New Highly Potent NLRP3 Inhibitors: Furanochalcone Velutone F Analogues” (ACS Med Chem Lett, 2022).

As usually defined, the inhibition is the drop in the measured response relative to a control, in per cent.

Molecules are shown by their SMILES. The source made the active and inactive calls. The rule behind the calls is not given here.

The test system of the first series is THP-1. The experiment in a line: Cytotoxicity against human THP-1 cells assessed as reduction in cell viability at 0.05 to 6.4 uM measured after 90 mins by CCK8 assay. It counts as cell-based. Particulars: thp-1, 1.5 h, dose 0.05-6.4 µM. An outline of the steps: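 THP-1 cells preincubated with compound (0.05–6.4 μM) for 1.5 h; viability read by CCK8 assay.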
A general note: Tetrazolium assays rely on reduction of a dye to a coloured formazan, in cell work by metabolically active cells.
For the compound `COc1cc(-c2ccccc2NS(C)(=O)=O)c(OC)cc1/C=C/C(=O)c1ccc(F)cc1`, the Activity result was “Non-Toxic”. `COc1c(/C=C/C(=O)c2ccc(F)cc2)cc(OC)c2occc12`: the Activity result is “Non-Toxic”.

With `COc1cc(-c2ccccc2S(C)(=O)=O)c(OC)cc1/C=C/C(=O)c1ccc(F)cc1`, the Activity entry is reported as “Non-Toxic”.

For another series, the system named is THP-1. In words: Antiinflammatory activity in human THP-1 cells assessed as inhibition of LPS-induced IL-1beta secretion in LPS stimulation for 3 hrs followed by pretreatment for 40 min before induced with nigericin for 40 min measured by ELISA. The settings on record: time 80 min; 1.333 h. It counts as functional. An outline of the steps: (§1)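 THP-1 cells (2 × 10^5 cells/mL) differentiated with PMA (100 ng/mL) for 24 h. Next day, primed with LPS (1 μg/mL) for 3 h, then compound for 40 min, then nigericin (10 μM) for 40 min. IL-1β in supernatant measured by ELISA; % inhibition as mean ± SD of three independent experiments. The single-concentration screen used 2 μM.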
Take `COc1cc(-c2ccccc2NS(C)(=O)=O)c(OC)cc1/C=C/C(=O)c1ccc(F)cc1`: the Activity stood at 0.407 µM. Still for that read-out and setting: the value for `COc1c(/C=C/C(=O)c2ccc(F)cc2)cc(OC)c2occc12` was 0.656 µM; that for `COc1cc(-c2ccccc2S(C)(=O)=O)c(OC)cc1/C=C/C(=O)c1ccc(F)cc1` was 0.325 µM.

The test system of another series is THP-1. In words: Antiinflammatory activity in human THP-1 cells assessed as inhibition of LPS-induced IL-1beta secretion in LPS stimulation for 3 hrs followed by pretreatment at 2uM for 40 min before induced with nigericin for 40 min measured by ELISA. Particulars: THP-1, 1.333 h, time 80 min. It counts as functional. Put shortly:
as §1
(ELISA stands for enzyme-linked immunosorbent assay.)
`COc1cc(/C=C/C(=O)c2ccc(F)cc2)c(OC)cc1C`: the inhibition at 2 µM was 80.6%. On the same count and under the same terms, under `COc1cc(NS(=O)(=O)C2CC2)c(OC)cc1/C=C/C(=O)c1ccc(F)cc1` stands 24.8%. On the same count and under the same terms, the value for `COc1c(/C=C/C(=O)c2ccc(Br)cc2)cc(OC)c2occc12` was 50.1%; that for `COc1c(/C=C/C(=O)c2ccccc2N)cc(OC)c2occc12` was 19.8%.

Turning to `COc1c(/C=C/C(=O)c2ccccc2F)cc(OC)c2occc12`, the inhibition at 2 µM worked out at 50.4%. On the same count and under the same terms, the value for `C=CC(=O)N(Cc1cc(OC)c2occc2c1OC)c1ccc(F)cc1` was 15%; that for `COc1cc(-c2ccoc2)c(OC)cc1/C=C/C(=O)c1ccc(F)cc1` was 38.5%. Same read-out and setting: under `COc1c(C(=O)/C=C/c2ccccc2)cc(OC)c2occc12` stands 15.5%; under `COc1ccc(OC)c(/C=C/C(=O)c2ccc(F)cc2)c1`, 91.1%. Take `COc1c(/C=C/C(=O)c2cccc(F)c2)cc(OC)c2occc12`: the inhibition at 2 µM is 51.4%.

In the case of `COc1cc(-c2ccccc2NS(C)(=O)=O)c(OC)cc1/C=C/C(=O)c1ccc(F)cc1`, the inhibition at 2 µM was 101%. The same measure, in the same setting: the value for `COc1c(/C=C/C(=O)c2cccc(Br)n2)cc(OC)c2occc12` was 67.7%.

In the case of `COc1c(/C=C/C(=O)c2ccc(F)cc2)cc(OC)c2occc12`, the inhibition at 2 µM is 88.2%. With `COc1c(/C=C/C(=O)c2ccco2)cc(OC)c2occc12`, the inhibition at 2 µM stood at 32.8%.

Turning to `C=CC(=O)N(Cc1cc(OC)c2occc2c1OC)c1ccccc1`, the inhibition at 2 µM was determined as 31.8%. Still for that read-out and setting: under `COc1c(/C=C/C(=O)Nc2ccccc2)cc(OC)c2occc12` stands 7.4%.

As for `COc1c(/C=C/C(=O)c2ccc(Cl)cn2)cc(OC)c2occc12`, the inhibition at 2 µM turned out to be 20.3%. The same measure, in the same setting: under `COc1c(CCC(=O)c2cccc(Br)n2)cc(OC)c2occc12` stands 10.7%; under `COc1c(/C=C/C(=O)c2ccc3ccccc3n2)cc(OC)c2occc12`, 32.1%. Same read-out and setting: under `COc1c(/C=C/C(=O)c2cccc(C(F)(F)F)n2)cc(OC)c2occc12` stands 32.4%; under `COc1c(/C=C/C(=O)c2cccc(C(F)(F)F)c2)cc(OC)c2occc12`, 64.7%. As for `COc1c(/C=C/C(=O)c2ccccc2)cc(OC)c2occc12`, the inhibition at 2 µM is 50.8%. Still for that read-out and setting: under `COc1c(/C=C/C(=O)c2cccc(O)c2)cc(OC)c2occc12` stands 60.5%; under `COc1c(/C=C/C(=O)c2ccc(C#N)cc2)cc(OC)c2occc12`, 27.6%; under `COc1c(/C=C/C(=O)c2ccc(C(F)(F)F)cc2)cc(OC)c2occc12`, 50%. The same measure, in the same setting: under `COc1c(/C=C/C(=O)c2cccc(C)c2)cc(OC)c2occc12` stands 75%; under `COc1cc(-c2ccccc2S(C)(=O)=O)c(OC)cc1/C=C/C(=O)c1ccc(F)cc1`, 102%; under `COc1c(/C=C/C(=O)c2cccc(N)c2)cc(OC)c2occc12`, 58.8%.

Regarding `COc1c(/C=C/C(=O)c2ccc[nH]2)cc(OC)c2occc12`, the inhibition at 2 µM is 10.3%.

As for `COc1c(/C=C/C(=O)c2cccc(-c3ccccc3)n2)cc(OC)c2occc12`, the inhibition at 2 µM came out at 15.9%. `COc1c(/C=C/C(=O)c2cccc(-c3cccs3)n2)cc(OC)c2occc12`: the inhibition at 2 µM stood at 15.9%. For the compound `COc1c(/C=C/C(=O)c2ccccn2)cc(OC)c2occc12`, the inhibition at 2 µM is 56.9%.

Take `CC(C)(O)c1coc(S(=O)(=O)NC(=O)Nc2c3c(cc4c2CCC4)CCC3)c1`: the inhibition at 2 µM came to 106%.

As to `COc1c(/C=C/C(=O)C2CC2)cc(OC)c2occc12`, the inhibition at 2 µM is 8.7%. Same read-out and setting: the value for `COc1cc(C(=O)/C=C/c2cc(OC)c3occc3c2OC)cc(OC)c1OC` was 42%.

Turning to `COc1c(/C=C/C(=O)O)cc(OC)c2occc12`, the inhibition at 2 µM stood at 5.2%.

The series is the same for the next values; noted with them: time 80.0 min.
Regarding `COc1cc(/C=C/C(=O)c2ccc(F)cc2)c(OC)cc1C=C(C)C`, the inhibition result is “inactive”.

For the compound `COc1cc(-c2cccc(Cl)c2)c(OC)cc1/C=C/C(=O)c1ccc(F)cc1`, the inhibition entry was “inactive”. Still for that read-out and setting: under `COc1cc(-c2cc(F)cc(F)c2)c(OC)cc1/C=C/C(=O)c1ccc(F)cc1` stands “inactive”; under `COc1cc(-c2ccsc2)c(OC)cc1/C=C/C(=O)c1ccc(F)cc1`, “inactive”; under `C=CC(=O)N(Cc1cc(OC)c2occc2c1OC)c1cccc(Br)n1`, “inactive”. As for `COc1c(/C=C/C(=O)Nc2ccc(F)cc2)cc(OC)c2occc12`, the inhibition entry is “inactive”.

`C=CC(=O)N(Cc1cc(OC)c2occc2c1OC)c1cccc(C(F)(F)F)c1`: the inhibition result was “inactive”. As to `COc1c(/C=C/C(=O)c2ccc(N)cc2)cc(OC)c2occc12`, the inhibition result was “inactive”.

Turning to `COc1cncc(-c2cc(OC)c(/C=C/C(=O)c3ccc(F)cc3)cc2OC)c1`, the inhibition result is “inactive”. Still for that read-out and setting: the value for `COc1c(CCC(=O)c2ccc(F)cc2)cc(OC)c2occc12` was “inactive”; that for `COc1c(/C=C/C(=O)Nc2cccc(C(F)(F)F)c2)cc(OC)c2occc12` was “inactive”. `COc1c(CCC(=O)c2ccccc2)cc(OC)c2occc12`: the inhibition entry is “inactive”. In the case of `COc1c(CCC(=O)c2cccc(C(F)(F)F)c2)cc(OC)c2occc12`, the inhibition result was “inactive”. Same read-out and setting: the value for `COc1cc(-c2ccccc2C)c(OC)cc1/C=C/C(=O)c1ccc(F)cc1` was “inactive”; that for `COc1cc(-c2cn[nH]c2)c(OC)cc1/C=C/C(=O)c1ccc(F)cc1` was “inactive”; that for `COc1cc(NS(C)(=O)=O)c(OC)cc1/C=C/C(=O)c1ccc(F)cc1` was “inactive”. With `COc1c(/C=C/C(=O)Nc2cccc(Br)n2)cc(OC)c2occc12`, the inhibition entry was “inactive”.

For the next series, the system named is Spleen. In words: Downregulation of IL-1beta level in spleen of LPS treated C57BL/6J mouse at 10 mg/kg, iv measured after 6 hrs by ELISA.
Conditions: not given
Consider `COc1c(/C=C/C(=O)c2ccccc2)cc(OC)c2occc12`, for which the outcome was Active.
